Values after ≈ are worked out from the molar mass of the structure shown.
Key:
[1] = test system: Aspergillus terreus; test: Antifungal activity against Aspergillus terreus by EUCAST method; type: functional
[2] = test system: Geotrichum candidum; test: Antifungal activity against Geotrichum candidum; type: functional
[3] = test system: Rhizopus; test: Antifungal activity against Rhizopus species; type: functional
Procedure, shortened: (§1)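 Broth microdilution following the EUCAST reference procedure for spore-forming moulds, in flat-bottom plates with RPMI 1640 plus 2% glucose. Inoculum was 2 × 10^5 to 5 × 10^5 CFU/ml. MICs were read visually at 24 and 48 h as 100% growth reduction versus a drug-free control for polyenes and azoles. MEC was used for caspofungin. Tests were run in duplicate and repeated twice.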

[4] = test system: Saccharomyces cerevisiae; test: Antifungal activity against Saccharomyces cerevisiae; type: functional
Procedure, shortened: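 Broth microdilution following EUCAST for fermentative yeasts, in flat-bottom plates with RPMI 1640 plus 2% glucose. Inoculum was 0.5 × 10^5 to 2.5 × 10^5 CFU/ml. End points were read spectrophotometrically at 24 h: ≥90% growth reduction versus a drug-free control for amphotericin B, and 50% OD reduction for azoles and caspofungin. MFC was the lowest concentration giving 99% killing.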

[5] = test system: Rhizopus arrhizus; test: Antifungal activity against Rhizopus oryzae; type: functional; procedure, shortened: as §1
[6] = test system: Fusarium solani; test: Antifungal activity against Fusarium solani by EUCAST method; type: functional
[7] = test system: Talaromyces marneffei; test: Antifungal activity against Penicillium marneffei by EUCAST method; type: functional
[8] = test system: Rhizopus arrhizus; test: Antifungal activity against Rhizopus oryzae by EUCAST method; type: functional; procedure, shortened: as §1
[9] = test system: Trichosporon inkin; test: Antifungal activity against Trichosporon inkin by EUCAST method; type: functional
Procedure, shortened: (§2)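 Nonfermentative yeasts were tested by the EUCAST microdilution recommendations with one change: plates were sealed and agitated at 350 rpm and 30°C for 48 h.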

[10] = test system: Curvularia lunata; test: Antifungal activity against Curvularia lunata; type: functional
[11] = test system: Rhizomucor; test: Antifungal activity against Rhizomucor species; type: functional
[12] = test system: Pichia kudriavzevii; test: Antifungal activity against Candida krusei; type: functional
Procedure, shortened: (§3)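 EUCAST broth microdilution for yeasts in flat-bottom plates, RPMI 1640 with 2% glucose, inoculum 0.5 × 105 to 2.5 × 10^5 CFU/ml. […] MFC is the lowest concentration giving 99% killing.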

[13] = test system: Lomentospora prolificans; test: Antifungal activity against Scedosporium prolificans; type: functional; procedure, shortened: as §1
[14] = Antifungal activity against Cryptococcus neoformans var. neoformans by EUCAST method; type: functional; conditions: Cryptococcus deneoformans
Procedure, shortened: (§4)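 EUCAST yeast microdilution, modified for nonfermentative yeasts: plates were sealed and agitated at 350 rpm and 30°C for 48 h.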

[15] = test system: Clavispora lusitaniae; test: Antifungal activity against Candida lusitaniae; type: functional
Procedure, shortened: (§5)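 Broth microdilution in flat-bottom plates in RPMI 1640 with 2% glucose; inoculum 0.5 × 105 to 2.5 × 10^5 CFU/ml. MICs were read spectrophotometrically at 24 h. AMB endpoint: ≥90% growth reduction vs drug-free control well. Azole and CPF endpoint: 50% reduction in optical density. MFC was taken as the lowest concentration giving 99% killing.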

[16] = Antifungal activity against Rhinocladiella aquaspersa by EUCAST method; type: functional
Procedure, shortened: (§6)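 Dematiaceous fungi were tested by the EUCAST spore-forming mold reference procedure: flat-bottom microdilution plates, RPMI 1640 plus 2% glucose, inoculum 2 × 105 to 5 × 10^5 CFU/ml. Endpoints were read visually at 24 and 48 h. Polyenes and azoles: 100% growth reduction vs drug-free control. CPF: minimum effective concentration. Run in duplicate and repeated twice.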

[17] = test system: Absidia; test: Antifungal activity against Absidia species by EUCAST method; type: functional
[18] = test system: Absidia; test: Antifungal activity against Absidia species; type: functional
[19] = test system: Curvularia lunata; test: Antifungal activity against Curvularia lunata by EUCAST method; type: functional; procedure, shortened: as §6
[20] = Antifungal activity against Rhizopus microsporus var. oligosporus; type: functional; procedure, shortened: as §1
[21] = Antifungal activity against Rhinocladiella aquaspersa; type: functional; procedure, shortened: as §6
[22] = test system: Fusarium oxysporum; test: Antifungal activity against Fusarium oxysporum; type: functional
[23] = test system: Penicillium sp.; test: Antifungal activity against Penicillium species; type: functional
[24] = test system: Trichosporon asahii; test: Antifungal activity against Trichosporon asahii by EUCAST method; type: functional; procedure, shortened: as §2
[25] = test system: Saccharomyces cerevisiae; test: Antifungal activity against Saccharomyces cerevisiae by EUCAST method; type: functional; procedure, shortened: as §3
[26] = test system: Geotrichum candidum; test: Antifungal activity against Geotrichum candidum by EUCAST method; type: functional
[27] = test system: Aspergillus flavus; test: Antifungal activity against Aspergillus flavus; type: functional
[28] = test system: Mucor; test: Antifungal activity against Mucor species by EUCAST method; type: functional
[29] = test system: Cryptococcus gattii; test: Antifungal activity against Cryptococcus neoformans var. gattii; type: functional, Cryptococcus bacillisporus; procedure, shortened: as §4
[30] = test system: Mucor hiemalis; test: Antifungal activity against Mucor hiemalis; type: functional
[31] = test system: Nakaseomyces glabratus; test: Antifungal activity against Candida glabrata; type: functional; procedure, shortened: as §5
[32] = test system: Aspergillus niger; test: Antifungal activity against Aspergillus niger; type: functional
[33] = test system: Trichosporon inkin; test: Antifungal activity against Trichosporon inkin; type: functional; procedure, shortened: as §2
[34] = test system: Fusarium oxysporum; test: Antifungal activity against Fusarium oxysporum by EUCAST method; type: functional
[35] = test system: Candida tropicalis; test: Antifungal activity against Candida tropicalis by EUCAST method; type: functional; procedure, shortened: as §5

MIC [1]: 2.82 µg/mL (≈ 3.05 µM)
MIC [6]: 1 µg/mL (≈ 1.08 µM)
MIC [7]: 1.5 µg/mL (≈ 1.62 µM)
MIC [8]: 3 µg/mL (≈ 3.25 µM)
MIC [9]: 0.5 µg/mL (≈ 0.541 µM)
MIC [14]: 0.75 µg/mL (≈ 0.812 µM)
MIC [16]: 1 µg/mL (≈ 1.08 µM)
MIC [17]: 0.8 µg/mL (≈ 0.866 µM)
MIC [19]: 0.75 µg/mL (≈ 0.812 µM)
MIC [24]: 1.5 µg/mL (≈ 1.62 µM)
MIC [25]: 0.66 µg/mL (≈ 0.714 µM)
MIC [26]: 1.5 µg/mL (≈ 1.62 µM)
MIC [28]: 0.73 µg/mL (≈ 0.79 µM)
MIC [34]: 2.5 µg/mL (≈ 2.71 µM)
MIC [35]: 0.38 µg/mL (≈ 0.411 µM)
SMILES: C[C@@H]1[C@H](O)[C@@H](C)/C=C/C=C/C=C/C=C/C=C/C=C/C=C/[C@H](O[C@@H]2O[C@H](C)[C@@H](O)[C@H](N)[C@@H]2O)C[C@@H]2O[C@](O)(C[C@@H](O)C[C@@H](O)[C@H](O)CC[C@@H](O)C[C@@H](O)CC(=O)O[C@H]1C)C[C@H](O)[C@H]2C(=O)O [AMPHOTERICIN B]
MFC [2]: > 4 µg/mL
MFC [3]: 2 µg/mL (≈ 2.16 µM)
MFC [4]: > 4 µg/mL
MFC [5]: 4 µg/mL (≈ 4.33 µM)
MFC [10]: 1 µg/mL (≈ 1.08 µM)
MFC [11]: 1 µg/mL (≈ 1.08 µM)
MFC [12]: 0.5 µg/mL (≈ 0.541 µM)
MFC [13]: > 8 µg/mL
MFC [15]: 4 µg/mL (≈ 4.33 µM)
MFC [18]: 1 µg/mL (≈ 1.08 µM)
MFC [20]: 4 µg/mL (≈ 4.33 µM)
MFC [21]: 1 µg/mL (≈ 1.08 µM)
MFC [22]: 1 µg/mL (≈ 1.08 µM)
MFC [23]: > 4 µg/mL
MFC [27]: > 4 µg/mL
MFC [29]: 1 µg/mL (≈ 1.08 µM)
MFC [30]: 1 µg/mL (≈ 1.08 µM)
MFC [31]: 0.5 µg/mL (≈ 0.541 µM)
MFC [32]: > 4 µg/mL
MFC [33]: 1 µg/mL (≈ 1.08 µM)

Reference: ChEMBL document CHEMBL1275524, “Activities of antifungal agents against yeasts and filamentous fungi: assessment according to the methodology of the European Committee on Antimicrobial Susceptibility Testing” (2008)
